# Results collected from several papers.
# Lines come from different studies, so protocols differ.
# Target: Phosphatidylinositol 4-phosphate 5-kinase type-1 gamma (PIP5K1C, Homo sapiens, UniProt O60331)
Structure (SMILES),observed,mode,method,concentration,quantity,value
C1=C/COCc2cc(ccc2OCCN2CCCC2)Nc2nccc(n2)-c2cccc(c2)COC/1,binding,,,0.1 µM,remaining binding,60%
CCCCC(=O)Nc1ccc(-c2ccc3ncn(CCC)c(=O)c3c2)cn1,binding,,competition with immobilised ligand,0.5 µM,remaining binding,96%
CC#CC(=O)N1CCC[C@H]1c1nc(-c2ccc(C(=O)Nc3ccccn3)cc2)c2c(N)nccn12,enzyme activity,inhibitor,,1 µM,inhibition,0%
CC(C)S(=O)(=O)c1ccc2nccc(Nc3ccc4sc(C5CCCC5)nc4c3)c2c1,enzyme activity,inhibitor,,1 µM,activity vs control,105%
Cc1ccc(NC(=O)c2ccnc(C(F)(F)F)c2)cc1-c1cc(OCCO)nc(N2CCOCC2)c1,binding,,,1 µM,remaining binding,98%
CO[C@@H]1[C@H](N(C)C(=O)c2ccccc2)C[C@H]2O[C@]1(C)n1c3ccccc3c3c4c(c5c6ccccc6n2c5c31)C(=O)NC4,enzyme activity,inhibitor,,1 µM,inhibition,11%
COc1ccc2[nH]c3c4[nH]c5ccc(OC)cc5c4c4c(c3c2c1)C(=O)NC4=O,binding,,,1 µM,remaining binding,81%
COc1ccc2oc(-c3ccc4nc(N)oc4c3)c/c(=N\c3ccccc3NC(=O)CCN)c2c1,binding,,,1 µM,remaining binding,102%
